# Reference: PubChem BioAssay AID624466 (The Scripps Research Institute Molecular Screening Center, 2012)
# About 5,400 (1.5%) of roughly 360,000 compounds were called active. What follows is part of a selection rich in actives, with near analogues and random picks from the rest. Values without a mark were called inactive.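 The calls were made as follows: active = inhibition above a per-plate cutoff, the mean inhibition of test compounds on that plate plus 3 SD (cut at about 49% in these data); inactive = the rest.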
# Biological target: Trace amine-associated receptor 1 (Homo sapiens) (UniProt Q96RJ0)
# Sequence (Q96RJ0 whole entry, looked up): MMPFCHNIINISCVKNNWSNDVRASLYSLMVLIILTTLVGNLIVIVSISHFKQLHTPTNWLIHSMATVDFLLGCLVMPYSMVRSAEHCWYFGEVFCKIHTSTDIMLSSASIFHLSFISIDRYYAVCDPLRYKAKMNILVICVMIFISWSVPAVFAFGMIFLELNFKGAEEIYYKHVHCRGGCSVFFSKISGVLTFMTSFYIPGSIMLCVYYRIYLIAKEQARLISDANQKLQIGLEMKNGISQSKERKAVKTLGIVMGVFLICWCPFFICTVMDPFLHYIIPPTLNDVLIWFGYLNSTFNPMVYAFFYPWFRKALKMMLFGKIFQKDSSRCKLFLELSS
# Assay: blockers of beta-PEA-driven TAAR1 calcium signal – Fluo-8 calcium fluorescence, CHO RD-HGA16 cells, primary screen (AID 624466);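 also: 0% = DMSO plus EC80 beta-PEA response and 100% = DMSO alone without agonist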
# Conditions: CHO RD-HGA16 TAAR1, Fluo-8 calcium fluorescence, antagonist; at 3 µM; hits give high values
# How it was run: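 Assay system: CHO-derived RD-HGA16 cells stably expressing human TAAR1 plus Gα16. Timing: 140 s kinetic read after compound, 140 s after agonist. Technique: kinetic Fluo-8 calcium fluorescence measurement. Measure: % inhibition of agonist calcium response.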
row,SMILES,inhibition
1,Cn1c(C(=O)NCCc2ccsc2)cc2c(=O)n(C)c3ccccc3c21,57.4% (active)
2,CC(=O)c1c(C)[nH]c(C(=O)COC(=O)c2cccs2)c1C,36%
3,O=C(Nc1ccc(F)cc1)C(CCc1ccccc1)N1CCN(CC(=O)N2CCCC2)CC1 (stereo unspecified),4.42%
4,S=C(NCCc1ccccc1)N1CCn2cccc2C1c1ccncc1 (stereo unspecified),76.5% (active)
5,O=C(COC(=O)Cn1cnc2ccccc2c1=O)NCC12CC3CC(CC(C3)C1)C2,-9.23%
6,c1ccc(CSc2ncnc3c2sc2nc(N4CCOCC4)c4c(c23)CCCC4)cc1,-16.6%
7,CCN(CC)c1ccc2oc(=O)c(C)nc2c1,49.8% (active)
8,Cc1ncc([N+](=O)[O-])n1CCOC(=O)c1ccc(Br)cc1,11.2%
9,CN1CCN(C(=O)C2=C[C@H](c3ccc4c(c3)OCO4)C[C@H](OCc3ccc(CO)cc3)O2)CC1,18.1%
10,Cc1ccc(-c2c(N)nc3ncccn23)cc1,-8.72%
11,COc1ccc(N(CC(=O)Nc2cc(OC)ccc2OC)S(=O)(=O)c2c(C)noc2C)cc1,4.12%
12,O=C(O)CC/C(=C\c1cc2c(cc1Br)OCO2)c1nc2ccccc2s1,-13.4%
13,COc1cc(C#Cc2ccc3cc(CCCO)oc(=O)c3c2)cc(OC)c1,26.9%
14,S=C(NN=C1CCN(Cc2ccccc2)CC1)NC1CCCCC1,-2.21%
15,O=C(NC1CCCC1)C1c2ccccc2OCC(=O)N1Cc1ccccc1 (stereo unspecified),-5.5%
16,Cc1ccccc1CN1CCC(C(=O)Nc2ccc(Oc3cccnc3)cc2)CC1,-4.26%
17,CN=C(NC#N)NCCSCc1nc[nH]c1C,-15.6%
18,Cc1nc2ccc(NC(=O)N3CCC(c4ccccc4)C3)cc2nc1C (stereo unspecified),-3.01%
19,COc1cccc(CC(=O)N2CCN(C(=O)C(=O)c3cccc(C(F)(F)F)c3)CC2)c1,15.5%

row,SMILES,inhibition
1,O=C(Nc1cccc(NC(=O)c2ccc(Br)cc2)c1)c1ccccc1,66% (active)
2,C=CCn1c(SCc2cccc(F)c2)nc2cc(C(=O)N3CCC(C(N)=O)CC3)ccc2c1=O,62.7% (active)
3,Cc1cc(/C=N/NC(N)=O)c(C)n1C1CCCCC1,-23.7%
4,CN(c1ccccc1)S(=O)(=O)c1cc(C(=O)N2CCN(c3ncccn3)CC2)ccc1Cl,42.5%
5,Cc1ccc(C)c(N2CCN(C(=O)CCCn3c(=O)c4cccn4c4cccnc43)CC2)c1,26%
6,Cn1c2ccccc2c(=O)c2c(=O)n(Cc3ccco3)c(COc3ccccc3)nc21,62.5% (active)
7,Cc1ccc(O)c(NC(=S)NC(=O)COc2ccc(Br)cc2)c1,98.5% (active)
8,CN(Cc1ccccc1)C(=O)[C@@H]1CCCN1C(=O)[C@@H]1CCCN1C(=O)c1c(F)cccc1F,-1.21%
9,S=C(NCCCc1cnc[nH]1)NCCCN(Cc1ccc(Cl)c(Cl)c1)c1ccc(Br)cn1,51.9% (active)
10,COc1cccc(NC(=O)Nc2ccc(F)cc2)c1,14.5%
11,Cc1ccc(NC(=O)COC(=O)C2CC2)cc1S(=O)(=O)N1CCOCC1,-10.1%
12,CCCNC(=O)C1(C)CCCN(Cc2c(C)nn(-c3ccccc3)c2C)C1 (stereo unspecified),5.37%
13,COc1ccc(CN(C)C(=O)Cc2c[nH]c3ccccc23)c(OC)c1OC,4.63%
14,COC(=O)[C@]12C[C@H](CC(=O)NCCCCc3ccccc3)C(=O)N(Cc3ccc4c(c3)OCO4)C1=C[C@H](C(C)(C)C)O[C@@H]2C,-5.78%
15,Cc1nn2c(NCCN(C)C)c3c(nc2c1-c1ccccc1)CCC3,-32.4%
16,CN(C)CCCn1c(SCCN2C(=O)c3ccccc3C2=O)nc2ccccc2c1=O,-1.92%
17,COc1ccccc1-c1cc(NC(C)=O)c2ncc(-c3ccc(F)cc3)n2c1,11%
18,O=C(CSc1nc(-c2ccco2)cc(C(F)(F)F)n1)N1CCc2ccccc2C1,-4.26%
19,O=S(=O)(c1cccs1)N1CCCc2nc(-c3ccc(Br)cc3)ccc21,58% (active)

row,SMILES,inhibition
1,COc1cccc(-c2cnc3c(NC(C)=O)cc(-c4cc(F)ccc4OC)cn23)c1,56.7% (active)
2,Cc1ccc2nc(-c3ccc(NC(=O)c4cccnc4)cc3)oc2c1,45.9%
3,CCCCC(=O)NNC(=S)NC(=O)C(c1ccccc1)c1ccccc1,106% (active)
4,NC(=O)C1CCN(C(=O)c2ccc(F)c(S(=O)(=O)N3CCOCC3)c2)CC1,6.75%
5,CN(CC(=O)Nc1ccccc1Cl)C(=O)c1ccccc1SCC(=O)N1CCCC1,-6.53%
6,Cn1c(-c2ccc(F)cc2)cnc1SCC(=O)NCc1ccco1,-3.37%
7,Cc1ccc(C)c(S(=O)(=O)N2CCN(CC(=O)Nc3ccc([N+](=O)[O-])cc3)CC2)c1,28.5%
8,CSc1ccccc1C(=O)OCC(=O)N1CCN(C(C)=O)CC1,-1.96%
9,CCCNC(=O)C[C@@H]1CC[C@@H]2[C@H](COC[C@H](O)CN2C(=O)c2cc(Cl)cc(Cl)c2)O1,-27.3%
10,COc1cccc(CNc2nc(NCc3ccccc3OC)nc3ccsc23)c1,36.8%
11,O=S1(=O)CC(N2CCN(Cc3ccccc3F)CC2)CN1Cc1cn(Cc2ccccc2)nn1 (stereo unspecified),-11.1%
12,Cc1ccc(-c2cc(C(=O)NN)n[nH]2)o1,2.39%
13,O=C(CSc1nnc(COc2ccc(Cl)cc2)n1Cc1ccco1)N1CCNC1=O,11.4%
14,CCC(C)CN1C(=O)CN(S(C)(=O)=O)CC1(C)C(=O)Nc1ccc2c(c1)OCCO2 (stereo unspecified),-7.39%
15,Cc1cccc(NC(=O)CN2CCN(CC(=O)NCC3(N4CCCCC4)CCCCC3)CC2)c1C,-28.3%
16,COc1ccc(OC)c(C(=O)NC2CCCc3c2cnn3-c2cc(C)cc(C)c2)c1 (stereo unspecified),-17.8%
17,COc1ccc(OC)c(Nc2nc3ccccc3n3cnnc23)c1,-3.9%
18,O=C(NCCc1c[nH]c2ccccc12)C1CCN(Cc2ccc(Br)cc2)CC1,2.79%
